This is an account of results in ChEMBL document CHEMBL2396655, “Design, synthesis, and biological evaluation of (E)-N-aryl-2-arylethenesulfonamide analogues as potent and orally bioavailable microtubule-targeted anticancer agents” (J Med Chem, 2013).

The target of series [1] is Tubulin (Homo sapiens) (UniProt P68371+Q9H4B7+P0DPH7+P68366+Q13509+Q71U36+P04350+Q3ZCM7+P07437+P68363+Q9BQE3+Q6PEY2+Q13885+Q9BVA1+Q9BUF5). The series can be described thus: Inhibition of tubulin polymerization in human DU145 cells after 24 hrs by Western blotting analysis. The note with it: DU-145. Type of series: cell-based. For orientation: In western blotting, separated proteins are transferred to a membrane and probed.

The test system of series [2] is Mus musculus. Description: AUC in ICR mouse at 5 mg/kg, iv by LC-MS/MS analysis. Type of series: ADME, organism-based, Plasma. More on the design: dose 5 mg/kg, route intravenous. The note with it: in vivo. The essentials:
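Male ICR mice, 6–8 weeks old, N=3 per group. Single 5 mg/kg dose in NMP:PEG300:water (1:4:5 v/v), given as IV bolus or oral gavage. Serial arterial blood was drawn through a carotid cannula at 2–360 min. Plasma was protein-precipitated with acetonitrile containing internal standard and assayed by LC/MS/MS. Parameters were derived by noncompartmental analysis.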

The test system of series [3] is Mus musculus. Description: Toxicity in NCR-nu/nu mouse assessed as reduction in body weight at 20 mg/kg, ip treated 3 times a week for 2 weeks measured on alternate days for 14 days. Type of series: organism-based. Set-up: dose 20 mg/kg, route intraperitoneal. The note with it: in vivo, 336 h. An outline of the steps:
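Female athymic NCr-nu/nu mice bearing subcutaneous BT20 hind-leg tumors (~100–150 mm³) were given 20 mg/kg IP in DMSO (0.1 mL), 3 times a week for 2 weeks (N=8; vehicle N=7).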

Series [4] relates to Plasma. Description: Plasma protein binding in human at 10 to 50 uM by equilibrium dialysis. Type of series: ADME, cell-free.
Series [5] has as its target Tubulin (Sus scrofa, UniProt P02554+P02550). The series can be described thus: Competitive binding affinity to pig brain tubulin colchicine binding site after 1 hr by mass spectrophotometric analysis in presence of colchicine. Type of series: tissue-based. An outline of the steps:
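Porcine brain tubulin (1.0 mg/mL) in PIPES 80 mM, MgCl₂ 2 mM, EGTA 0.5 mM, pH 6.9, at 37 °C. Competitor was 0.1–100 μM for 1 h. Unbound ligand in the 30 kDa ultrafiltrate was measured by MS. Runs were in triplicate; IC50 came from a Hill fit.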

Series [6] deals with NCI-H417. The series can be described thus: Cytotoxicity against human NCI-N417 cells after 96 hrs by trypan blue exclusion assay. It is filed as functional. As to conditions: NCI-H417, 96 h. An outline of the steps: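 Cells grown in DMEM or RPMI with 10% FBS and 1 unit/mL penicillin-streptomycin, seeded in 12-well dishes at 2.5 ×10⁴ cells/mL/well. Compound added 24 h later at various concentrations. Viable cells counted by trypan blue exclusion from duplicate wells after 96 h. Value taken from dose-response curves of two independent experiments.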

The subject of series [7] is Liver. Description: Metabolic stability in rat liver S9 fraction assessed as compound remaining at 10 uM after 1 hr by LC-MS/MS analysis. Type of series: ADME, subcellular. As to conditions: s9, 1 h. The essentials: (§1)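 Compound at 10 μM was incubated with rat, dog or human liver S9 fraction (1 mg/mL) for 0, 30 and 60 min. Parent remaining at 1 h was quantified by LC-MS/MS.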

The test system of series [8] is Liver. Description: Metabolic stability in human liver S9 fraction assessed as compound remaining at 10 uM after 1 hr by LC-MS/MS analysis. Type of series: ADME, subcellular. As to conditions: s9, 1 h. The essentials: as §1

As to `COc1cc(OC)c(/C=C/S(=O)(=O)Nc2ccc(OC)c(N)c2)c(OC)c1`, in series [1], the inhibition result is “Dose-dependent effect”. In series [2], the AUC (as a rule, concentration integrated over time) was found to be 2040 ng·h/mL. In series [3], the Activity result was “Non-toxic”. This molecule registered a PPB in series [4] of 99.67%. In series [5], the IC50 (commonly the midpoint of a concentration-inhibition curve) was 3680 nM. Also, the 50% growth inhibitory concentration (GI50) (commonly the concentration at which growth is held to half of that of the control) in series [6] is 4 nM. Further, the Stability in series [7] came to 33%; in series [8], 20%.
